Laboratory results taken from ChEMBL document CHEMBL1150376, “Antitumor agents 260. New desmosdumotin B analogues with improved in vitro anticancer activity” (2008).
In brackets after ≈: the same amount, converted by molar mass. Activity calls are given as the source filed them. No cut-off for these calls is given here.

Assays:
Format in all cases: functional
KB [1] = assay: Cytotoxicity against human KB cells by sulforhodamine B assay; conditions: read-out: ED50 (the source's name)
Summary of the method: (§1)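 Cells grown in RPMI-1640 with 25 mM HEPES, 0.25% sodium bicarbonate, 10% FBS and 100 µg/mL kanamycin. Freshly trypsinized cells were seeded at 1500-7500 per well, and compounds were added from DMSO-diluted stock. After 3 days, attached cells were fixed with cold 50% TCA, stained with 0.4% SRB, and read at 562 nm. ED50 is the mean of ≥3 independent determinations.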

[2] = Cytotoxicity against human KB-VIN cells by sulforhodamine B assay; conditions: KBVIN, read-out: ED50 (the source's name); summary of the method: as §1
[3] = Selectivity index, ratio of ED50 for human KB cells to ED50 for vincristine-resistant human KB-VIN cells
Summary of the method: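 The ratio uses ED50 values from the 3-day SRB assay run in parallel on KB and vincristine-resistant KB-VIN cells. For each line, ED50 is the concentration giving 50% reduction in 562 nm absorbance relative to untreated cells, averaged over ≥3 independent determinations.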

A549 = assay: Cytotoxicity against human A549 cells by sulforhodamine B assay; conditions: for EC50: read-out: ED50 (the source's name); summary of the method: as §1
MCF7 = assay: Cytotoxicity against human MCF7 cells by sulforhodamine B assay; conditions: read-out: ED50 (the source's name); summary of the method: as §1
HCT-8 = assay: Cytotoxicity against human HCT8 cells by sulforhodamine B assay; conditions: for EC50: read-out: ED50 (the source's name); summary of the method: as §1
PC-3 = assay: Cytotoxicity against human PC3 cells by sulforhodamine B assay; conditions: for EC50: read-out: ED50 (the source's name); summary of the method: as §1
KB [4] = assay: Cytotoxicity against human KB cells at 20 ug/mL by sulforhodamine B assay

Compound | EC50 (KB [1]) | EC50 [2] | Ratio ED50 [3] | EC50 (A549) | EC50 (MCF7) | EC50 (HCT-8) | EC50 (PC-3) | Activity (KB [4]) | Activity (A549) | Activity (HCT-8) | Activity (PC-3)
COC1=C(C)C(O)=C2C(=O)C=C(c3ccccc3)OC2C1(C)C (configuration not stated) | 38.5 µg/mL (≈ 123 µM) | 23 µg/mL (≈ 73.6 µM) | 1.7 | – | – | – | – | – | – | – | –
CCC1=C(O)c2c(occ(-c3ccccc3)c2=O)C(CC)(CC)C1=O | 16 µg/mL (≈ 47.3 µM) | 3.5 µg/mL (≈ 10.3 µM) | 4.6 | 18 µg/mL (≈ 53.2 µM) | 10 µg/mL (≈ 29.6 µM) | 12 µg/mL (≈ 35.5 µM) | > 20 µg/mL | – | – | – | –
CCc1ccc(-c2cc(=O)c3c(O)c(CC)c(O)c(CC)c3o2)cc1 | > 20 µg/mL | 5 µg/mL (≈ 14.8 µM) | >4 | – | – | – | – | – | – | – | –
COC1=CC(O)=C2C(=O)C=C(c3ccccc3)OC2C1(C)C (configuration not stated) | 1.8 µg/mL (≈ 6.03 µM) | 1.8 µg/mL (≈ 6.03 µM) | 1 | – | – | – | – | – | – | – | –
CC1=C(O)c2c(oc(-c3c(C)cc(C)cc3C)cc2=O)C(C)(C)C1=O [2,4,6-TRIMETHYL DESMOSDUMOTIN B] | – | 5.82 µg/mL (≈ 17.2 µM) | >3.4 | – | – | – | – | <50% | – | – | –
CCC1=C(O)c2c(oc(-c3cccc4ccccc34)cc2=O)C(CC)(CC)C1=O [2-(NAPHTHALEN-1-YL)-6,8,8-TRIETHYL DESMOSDUMOTIN B] | 0.6 µg/mL (≈ 1.54 µM) | 0.3 µg/mL (≈ 0.772 µM) | 2 | 0.6 µg/mL (≈ 1.54 µM) | 0.2 µg/mL (≈ 0.515 µM) | 0.4 µg/mL (≈ 1.03 µM) | 0.4 µg/mL (≈ 1.03 µM) | – | – | – | –
CC1=C(O)c2c(oc(-c3cccc4ccccc34)cc2=O)C(C)(C)C1=O [2-(NAPHTHALEN-1-YL)DESMOSDUMOTIN B] | 0.51 µg/mL (≈ 1.47 µM) | 0.16 µg/mL (≈ 0.462 µM) | 3.2 | 0.6 µg/mL (≈ 1.73 µM) | 0.6 µg/mL (≈ 1.73 µM) | 0.4 µg/mL (≈ 1.15 µM) | 0.5 µg/mL (≈ 1.44 µM) | – | – | – | –
CC1=C(O)c2c(oc(-c3ccccc3C)cc2=O)C(C)(C)C1=O [2-METHYL DESMOSDUMOTIN B] | 37.3 µg/mL (≈ 120 µM) | 1.75 µg/mL (≈ 5.64 µM) | 21.3 | – | – | – | – | – | – | – | –
CC1=C(O)c2c(oc(-c3cc(C)cc(C)c3)cc2=O)C(C)(C)C1=O [3,5-DIMETHYL DESMOSDUMOTIN B] | 53 µg/mL (≈ 164 µM) | 2.91 µg/mL (≈ 8.97 µM) | 18.2 | – | – | – | – | – | – | – | –
CCc1ccc(-c2cc(=O)c3c(o2)C(C)(C)C(=O)C(C)=C3O)cc1 [4-ETHYL DESMOSDUMOTIN B] | 20 µg/mL (≈ 61.7 µM) | 1.54 µg/mL (≈ 4.75 µM) | 13 | – | – | – | – | – | – | – | –
CC1=C(O)c2c(oc(-c3ccc(C)cc3)cc2=O)C(C)(C)C1=O [4-METHYL DESMOSDUMOTIN B] | 22.5 µg/mL (≈ 72.6 µM) | 1.09 µg/mL (≈ 3.51 µM) | 20.7 | – | – | – | – | – | – | – | –
CCC1=C(O)c2c(oc(-c3ccccc3)cc2=O)C(CC)(CC)C1=O [6,8,8-TRIETHYL DESMOSDUMOTIN B] | > 80 µg/mL | 0.36 µg/mL (≈ 1.06 µM) | >222 | – | > 20 µg/mL | – | – | – | inactive | inactive | inactive
CCC1=C(O)c2c(oc(-c3cc4ccccc4c4ccccc34)cc2=O)C(CC)(CC)C1=O [6,8,8-TRIETHYL-2-(PHENANTHREN-9-YL) DESMOSDUMOTIN B] | 5 µg/mL (≈ 11.4 µM) | 4.3 µg/mL (≈ 9.81 µM) | 1.2 | 8 µg/mL (≈ 18.2 µM) | 4 µg/mL (≈ 9.12 µM) | 5.6 µg/mL (≈ 12.8 µM) | 6 µg/mL (≈ 13.7 µM) | – | – | – | –
CCC1=C(O)c2c(oc(-c3ccccc3C)cc2=O)C(CC)(CC)C1=O [6,8,8-TRIETHYL-2-METHYL DESMOSDUMOTIN B] | 18 µg/mL (≈ 51.1 µM) | 0.1 µg/mL (≈ 0.284 µM) | – | – | – | – | – | – | – | – | –
CCC1=C(O)c2c(oc(-c3ccc(CC)cc3)cc2=O)C(CC)(CC)C1=O [6,8,8-TRIETHYL-4-ETHYL DESMOSDUMOTIN B] | 8 µg/mL (≈ 21.8 µM) | 0.025 µg/mL (≈ 0.0682 µM) | 320 | – | – | – | – | – | – | – | –
CCC1=C(O)c2c(oc(-c3ccc(C)cc3)cc2=O)C(CC)(CC)C1=O [6,8,8-TRIETHYL-4-METHYL DESMOSDUMOTIN B] | 13.8 µg/mL (≈ 39.2 µM) | 0.03 µg/mL (≈ 0.0851 µM) | 460 | 16 µg/mL (≈ 45.4 µM) | > 20 µg/mL | 15 µg/mL (≈ 42.6 µM) | 18 µg/mL (≈ 51.1 µM) | – | – | – | –
CCC1=C(OC)C(CC)(CC)C2OC(c3ccccc3)=CC(=O)C2=C1O (configuration not stated) [6,8,8-TRIETHYL-7-METHOXY DESMOSDUMOTIN B] | 20 µg/mL (≈ 56.4 µM) | 15.5 µg/mL (≈ 43.7 µM) | 1.3 | – | – | – | – | – | – | – | –
CCCC1=C(O)c2c(oc(-c3ccccc3)cc2=O)C(CCC)(CCC)C1=O [6,8,8-TRIPROPYL DESMOSDUMOTIN B] | 4 µg/mL (≈ 10.5 µM) | 0.63 µg/mL (≈ 1.66 µM) | 6.4 | – | – | – | – | – | – | – | –
CCCC1=C(OC)C(CCC)(CCC)C2OC(c3ccccc3)=CC(=O)C2=C1O (configuration not stated) [6,8,8-TRIPROPYL-7-METHOXY DESMOSDUMOTIN B] | 8.5 µg/mL (≈ 21.4 µM) | 7 µg/mL (≈ 17.7 µM) | 1.2 | – | – | – | – | – | – | – | –
CCC1=C(O)c2c(oc(-c3ccccc3)cc2=O)C(C)(C)C1=O [6-ETHYL-8,8-DIMETHYL DESMOSDUMOTIN B] | > 20 µg/mL | 0.6 µg/mL (≈ 1.93 µM) | >33 | – | – | – | – | – | – | – | –
CC1=C(O)C(C)(C)c2oc(-c3ccccc3)cc(=O)c2C1=O [DESMOTUMOTIN B] | > 40 µg/mL | 2 µg/mL (≈ 6.75 µM) | >20 | > 20 µg/mL | > 20 µg/mL | – | – | – | – | inactive | inactive
CC[C@]1(O)C[C@H]2CN(CCc3c([nH]c4ccccc34)[C@@](C(=O)OC)(c3cc4c(cc3OC)N(C=O)[C@H]3[C@@](O)(C(=O)OC)[C@H](OC(C)=O)[C@]5(CC)C=CCN6CC[C@]43[C@@H]65)C2)C1 [VINCRISTINE] | 0.015 µg/mL (≈ 0.0182 µM) | 7 µg/mL (≈ 8.49 µM) | 0.002 | 0.004 µg/mL (≈ 0.00485 µM) | 0.01 µg/mL (≈ 0.0121 µM) | 0.02 µg/mL (≈ 0.0242 µM) | 0.01 µg/mL (≈ 0.0121 µM) | – | – | – | –
